# CSN inh: blocks human CSN-mediated cullin deneddylation. Q92905. Purified CSN, SCF-Nedd8-OG deneddylation, fluorescence polarization. inhibition, % at 12.5 µM. 360,000 tested, 0.38% active. AID 651999;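 active means pattern-corrected inhibition above about 35%, with an unprinted fluorescence ratio check between 0.5 and 1.5, limit read from the data, passing the limit was not always enough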;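 further: 0% = enzyme with substrate and 100% = substrate without enzyme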
# Target sequence (Q92905 whole entry, looked up, one chain of several): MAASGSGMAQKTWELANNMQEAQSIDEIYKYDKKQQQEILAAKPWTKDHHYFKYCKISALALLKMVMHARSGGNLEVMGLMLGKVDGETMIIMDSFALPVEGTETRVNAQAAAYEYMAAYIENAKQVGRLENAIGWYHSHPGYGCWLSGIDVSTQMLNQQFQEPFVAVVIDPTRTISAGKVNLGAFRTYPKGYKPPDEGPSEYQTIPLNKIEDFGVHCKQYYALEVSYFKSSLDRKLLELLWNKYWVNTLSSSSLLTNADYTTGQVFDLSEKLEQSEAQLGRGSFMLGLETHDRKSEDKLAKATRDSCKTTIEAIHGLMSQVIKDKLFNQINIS
#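 assay system = purified human Csn5 enzyme expressed in HEK293T cells | amount = 0.24 nM enzyme | buffer or medium = Tris/NaCl/DTT buffer, pH 7.5 | reagent = 10 nM SCFSkp2-Nedd8OG | compound = one concentration, 12.5 µM, 0.25% DMSO | times = 90 min reaction at room temperature | signal = FP | read-out basis = % inhibition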
# DNMT1 block: inhibitors of human DNMT1 | P26358 | DNMT1 molecular beacon, Hinp1I cleavage, fluorescence | inhibition (reported as % activation of signal), % at 10 µM | 360,000 tested, 0.83% active; in the data active means inhibition above about 50%
# SUMO1-SIM PPI: SUMO1-SIM interaction modulation; P63165; SUMO1 binding to a labelled peptide, TR-FRET, 1 h; inhibition, % at 20 µM; 360,000 tested, 0.33% active; AID 602429; in the data active means inhibition above about 37%
# Target sequence (P63165 whole entry, looked up): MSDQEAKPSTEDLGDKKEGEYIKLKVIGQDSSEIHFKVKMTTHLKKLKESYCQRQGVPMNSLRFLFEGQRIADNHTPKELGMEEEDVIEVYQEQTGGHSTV
# STEP block: STEP (human) phosphatase inhibition; inhibition, % at 20 µM; 360,000 tested, 0.25% active; recombinant STEP, OMFP fluorogenic substrate, fluorescence; P54829;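 active means inhibition at 20 µM, scaled per plate between control wells, above about 37%, limit read from the data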;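 further: 0% = DMSO with enzyme and substrate and 100% = substrate only without enzyme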
#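 Test system: STEP tyrosine phosphatase / Reagent: OMFP at 25 µM / Doses: 20 µM, 1% DMSO / Read-out: percent inhibition scaled to no-enzyme and uninhibited-enzyme controls, plate-pattern corrected / Detection: FITC-channel fluorescence of OMFP product / Medium: Bis-Tris buffer pH 6.0, 2.5 mM DTT, 0.005% Tween 20 / Schedule: 20 min at room temperature, dark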
# LMPTP inh: LMPTP (human) inhibition. inhibition, % at 20 µM. recombinant LMPTP-A, OMFP fluorogenic substrate, fluorescence intensity. 360,000 tested, 0.22% active. P24666;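 active means compounds that cut the enzyme signal by at least half of the control window in the single-dose screen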;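 further: plate controls were DMSO wells with enzyme plus substrate for no effect and substrate without enzyme for full effect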
# Target sequence (P24666 whole entry, looked up): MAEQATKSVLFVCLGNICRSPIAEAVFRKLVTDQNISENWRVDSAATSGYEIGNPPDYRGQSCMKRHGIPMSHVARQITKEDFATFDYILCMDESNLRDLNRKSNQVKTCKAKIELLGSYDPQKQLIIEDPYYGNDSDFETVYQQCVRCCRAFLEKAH
#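 Assay system: LMPTP-A, protein tyrosine phosphatase of low molecular weight / Medium: pH 6.0 Bis-Tris buffer with DTT and Triton X-100 / Schedule: 50 min enzyme reaction at room temperature, protected from light / Measured by: endpoint fluorescence intensity from OMFP dephosphorylation / Read-out basis: % inhibition relative to no-enzyme and uninhibited control wells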
# Scp-1 inhibitor: Scp-1 (human) phosphatase inhibition. inhibition, % at 20 µM. 340,000 tested, 0.88% active. Q9GZU7. Recombinant Scp1, phosphopeptide, malachite green phosphate absorbance. AID 493091;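 active means inhibition above about 50% at 20 µM, limit read from the data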;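 further: plate controls were DMSO wells with enzyme for no effect and wells lacking enzyme for full effect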
#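 System: truncated SCP-1 phosphatase (76-261aa); medium: Tris acetate buffer pH 5.5 with MgCl2 and Tween-20; incubation: 45 min room-temperature reaction, 5 min colour, 30 min stabiliser; compound: single 20 µM dose, 1% DMSO; reagent: Phosphorylated 17-residue peptide substrate; read-out: % inhibition at 20 µM; technique: colorimetric free-phosphate detection, absorbance 630 nm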
# DNMT1 interf DR: counter-screen for DNMT1 inhibitors: spectral interference, dose response | molecular beacon fluorescence | IC50, µM | 200 tested, under 10 active | shares compounds with DNMT1 block; call rule not given here
# DNMT1 inh conf: confirmation of human DNMT1 inhibitors; DNMT1 molecular beacon HinP1I cleavage, fluorescence; inhibition, % at 10 µM; shares compounds with DNMT1 block; 2,300 tested, 8% active; AID 602385;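 active means average inhibition of at least 30% in the single-concentration confirmation test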
# DNMT1 interf: counter-screen for DNMT1 inhibitors: spectral interference. shares compounds with DNMT1 block. DNMT1 molecular beacon spectral interference counterscreen, fluorescence 485/520. activation (fluorescence interference), % at 10 µM. 2,300 tested, 1% active;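 active means activation of at least 30% at 10 µM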;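 further: DNMT1 catalytic domain with a HinP1I cleavage step and a FAM/dabcyl DNA beacon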
# * hit, by the source's call; . = not tested or not shown. Hits are enriched below; roughly 1.9% of the tested compounds scored in any of these assays.
SMILES,CSN inh,DNMT1 block,SUMO1-SIM PPI,STEP block,LMPTP inh,Scp-1 inhibitor,DNMT1 inh conf,DNMT1 interf,others
CSc1nnc(-c2ccco2)c(-c2ccco2)n1,49.7,94.7*,22.5,3.2,5.5,46.8,2.2,4.2,
Cc1ccc(C(=O)Nc2nc(-c3ccc([N+](=O)[O-])cc3)cs2)o1,-10.9,51.4*,-8.2,-2.6,11.2,-10.1,4.5,1.6,
CCOC(=O)CNC(=O)Cn1cnc2c(cnn2-c2ccc(C)cc2)c1=O,-4.5,-0.2,1.3,-2.9,-0.7,-10.2,.,.,
NC(=O)CC(NC(=O)Cc1ccc(Br)cc1)c1ccc(NC2CCCC2)c([N+](=O)[O-])c1 (stereo not drawn),26.9,53.8*,-11.8,2.9,1.5,-5.6,3.1,1.6,
O=c1oc2c3c4c(cc2s1)CCCN4CCC3,-5.4,85.3*,9.2,2.7,66.6*,2.7,-3.2,-2.5,
Cc1ccccc1N1CCN(C2CCCN(C(=O)c3cnsn3)C2)CC1 (stereo not drawn),3.2,0.8,-2.6,1.5,0.0,49.2,.,.,
O=c1[nH]c(C(Cl)Cl)nc2sc3c(c12)CCN(Cc1ccccc1)C3,-3.9,86.6*,24.5,0.0,77.0*,-2.1,18.0,2.9,
O=C1Nc2c(Cl)cc(Cl)cc2C1=O,6.2,60.1*,-4.7,2.2,-0.2,-2.2,15.9,-12.6,DNMT1 interf DR=>99
CCOc1cc(/C=C2/C(=N)N3N=C(C)SC3=NC2=O)ccc1OS(=O)(=O)c1ccc(C)cc1,3.8,74.7*,18.7,-1.0,1.4,-9.0,8.7,0.7,
CCCOc1ccc(/C(O)=C2\C(=O)C(=O)N(c3ccccn3)C2c2ccccc2F)cc1C (stereo not drawn),5.1,4.7,-17.0,3.5,12.7,-1.8,.,.,
O=c1ccn([C@@H]2O[C@H](CO)[C@@H](O)[C@H]2O)c(=O)[nH]1,-6.3,81.3*,-2.3,0.2,-2.0,-8.8,4.0,5.0,
CNC(=O)CSc1nnc(SCCC(=O)O)s1,-6.0,72.5*,5.1,-1.4,-0.4,-1.2,-0.2,1.4,
CCCC1=NN2C(=N)/C(=C\c3ccc(SCc4ccco4)o3)C(=O)N=C2S1,75.6*,104.9*,50.4*,16.1,51.4*,80.9*,14.1,-0.6,
O=C(O)c1ccc(N2C(=O)/C(=C/C=C/c3ccccc3)SC2=S)cc1,18.8,17.8,3.6,1.9,-0.2,-1.7,.,.,
C=CCn1cc(/C=C/c2cc[n+](C)cc2)c2ccccc21,-47.2,16.4,-89.5,-13.6,-2.7,16.4,.,.,
O=C(N/N=C/c1cc(Br)ccc1O)c1ccncc1,9.5,-0.2,-4.0,-2.8,-0.3,-17.2,.,.,
Cc1ccccc1/C=N/Nc1ccnc2cc(Cl)ccc12,2.1,69.8*,26.3,16.4,4.8,5.4,2.8,-2.1,
Cc1cc(N2CCCC2)ccc1NC(=O)COc1ccccc1,5.9,63.7*,-12.9,-1.3,25.1,-6.9,1.7,0.7,
O=C(CC[C@H]1O[C@@H](n2ccc(=O)[nH]c2=O)[C@H](O)[C@@H]1O)N1CCN(Cc2cccc3ccccc23)CC1,2.1,85.0*,4.1,2.2,-1.1,.,0.2,5.5,
COc1ccc(OCCSc2nnc(Cc3cccc4ccccc34)n2N)cc1,-1.8,-5.1,0.1,3.4,1.2,7.3,.,.,
COc1cccc(C2(CSc3nnc(-c4cc(OC)c(OC)c(OC)c4)o3)OCCO2)c1,-6.0,-2.8,-0.4,8.6,3.4,-12.4,.,.,
NC(=O)C1CCN(C(=O)c2cccc3ccccc23)CC1,0.7,-0.2,3.8,0.8,-0.8,-6.5,.,.,
CCCCN(CC)CCNc1c(NC2CCN(C(=O)OCC)CC2)c(=O)c1=O,1.1,66.1*,7.4,-0.8,-1.9,-9.8,0.8,4.9,
Cc1ccc(S(=O)(=O)Nc2ccccc2N2CCCCC2)cc1,-6.5,-0.7,3.8,2.4,3.3,-4.9,.,.,
Cc1ccc(NC(=O)CSc2nnc(-c3ccco3)c(-c3ccco3)n2)cc1,23.1,92.3*,18.8,5.7,8.1,57.4*,7.3,7.0,
SMILES,CSN inh,DNMT1 block,SUMO1-SIM PPI,STEP block,LMPTP inh,Scp-1 inhibitor,DNMT1 inh conf,DNMT1 interf,others
Cc1c(Cl)cccc1NC(=O)CCC(=O)NNC(=O)c1ccccc1,-11.5,1.9,-4.2,-4.3,-1.3,-1.2,.,.,
COc1cc(/C=C2\SC(=O)N(Cc3ccc(Cl)cc3)C2=O)cc([N+](=O)[O-])c1O,-14.8,88.5*,104.7*,64.7*,51.4*,58.9*,19.2,-11.3,DNMT1 interf DR=>99
COc1ccc(C(=O)N/C(=C\c2ccc(Cl)cc2)C(=O)NCc2ccncc2)cc1,-1.7,78.9*,-1.8,-3.2,-2.2,.,3.3,4.2,
CCCc1cc(=O)n2[nH]c(NCc3ccc(OC)c(OC)c3)nc2n1,-12.8,-4.8,-0.2,-2.1,1.3,-8.7,.,.,
COc1cccc(NC(=O)CSc2nnc(-c3ccco3)c(-c3ccco3)n2)c1,38.8,87.4*,26.2,8.6,3.1,66.3*,1.7,0.2,
NC(=O)CC(NC(=O)Cc1cccc2ccccc12)c1ccc(NC2CCCCCCC2)c([N+](=O)[O-])c1 (stereo not drawn),4.5,59.6*,-0.3,3.2,1.4,-0.2,1.1,5.8,
CN(C(=O)COC(=O)/C=C/c1ccc(C(F)(F)F)cc1)c1c(N)n(Cc2ccccc2)c(=O)[nH]c1=O,1.8,-1.5,-12.8,2.9,0.2,-2.0,.,.,
Cc1ccc(/C=N/Nc2ccnc3cc(Cl)ccc23)c(C)c1,3.9,61.8*,3.5,15.2,3.3,3.8,5.6,-1.0,
CCOc1cc(C(=O)NC(C)CCc2ccccc2)cc(OCC)c1OCC (stereo not drawn),-0.8,-0.4,-1.0,-0.1,1.5,-3.7,.,.,
COc1cc(/C=C2/C(C)=C(C#N)c3nc(N)c(C#N)c(C)c32)ccc1OCC(=O)O,.,.,.,.,.,8.7,.,.,
O=c1cc(-c2ccc(O)c(O)c2)oc2ccc3ccccc3c12,0.3,-1.8,11.2,4.4,6.9,4.4,.,.,
CCCn1c(C(C)Nc2nc(C)cs2)nc2cc(Cl)c(Cl)cc21 (stereo not drawn),-2.4,-4.2,7.1,1.0,1.4,-5.8,.,.,
Cc1ccc(OCCn2ncc3ccccc3c2=O)c(C)c1,-3.5,51.1*,2.3,-0.9,0.4,-13.1,5.3,7.0,
COC(=O)c1ccc(-n2c(CCC(=O)O)ccc2-c2ccc(C)cc2)cc1,-1.9,3.6,0.6,9.7,-0.3,-4.0,.,.,

# Compound activity (PubChem BioAssay)
